Measured values taken from ChEMBL document CHEMBL3784969, “Pharmacokinetics of flutamide in patients with renal insufficiency” (Br J Clin Pharmacol, 1999).

How the values were obtained:
[1] = system: Homo sapiens; experiment: AUC (0 to 24 hrs) in patient (3 patients) with renal insufficiency assessed as hydroxy flutamide at 250 mg, po administered as single dose by gas chromatography; assay type: ADME, organism-based; design: dose 250 mg, time < 24 hr, route oral; conditions: in vivo
[2] = system: Homo sapiens; experiment: AUC (0 to 24 hrs) in patient (6 patients) with renal insufficiency assessed as hydroxy flutamide at 250 mg, po administered as single dose by gas chromatography; assay type: ADME, organism-based; design: time < 24 hr, dose 250 mg, route oral; conditions: in vivo
[3] = system: Homo sapiens; experiment: Clearance in patient with renal insufficiency at 250 mg, po administered first dose followed by 14 days wash out period and administered second dose 4 hrs prior to hemodialysis measured during hemodialysis treatment by gas chromatography; assay type: ADME, organism-based; conditions: in vivo
In short: (§1)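 Group V haemodialysis males (CLcr <5 ml min−1 1.73 m−2). Single oral 250 mg flutamide (two 125 mg capsules) right after HD; after 14-day washout, same dose 4 h before HD lasting 2–4 h. Venous samples to 48 h, arterial/venous during HD, dialysate in hourly blocks. GC with 63Ni electron-capture detection. CL(HD) = dialysate Ae(HD)/arterial AUC(HD); renal CL = Ae(0,48)/AUC(0,48 h).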

[4] = system: Homo sapiens; experiment: Terminal half life in patient (3 patients) with renal insufficiency assessed as hydroxy flutamide at 250 mg, po administered as single dose by gas chromatography; assay type: ADME, organism-based; conditions: in vivo
In short: (§2)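 Males grouped by 24 h CLcr normalised to body surface area (>80, 50–80, 30–49, 5–29 ml min−1 1.73 m−2), fasted 10 h pre-dose and 4 h post-dose, given a single oral 250 mg flutamide dose. Plasma sampled 0–96 h; urine collected in blocks to 96 h. Flutamide and hydroxyflutamide measured by GC with electron-capture detection. Renal CL = Ae(0,96 h)/AUC(0,96 h); t1/2 = 0.693/λz.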

[5] = AUClast in patient (6 patients) with renal insufficiency at 250 mg, po administered as single dose by gas chromatography; assay type: ADME, organism-based; design: dose 250 mg, time 0 - last, route oral; conditions: human, in vivo
[6] = system: Homo sapiens; experiment: Tmax in patient (4 patients) with renal insufficiency assessed as hydroxy flutamide at 250 mg, po administered as single dose by gas chromatography; assay type: ADME, organism-based; conditions: in vivo; in short: as §2
[7] = Tmax in patient (3 patients) with renal insufficiency at 250 mg, po administered as single dose by gas chromatography; assay type: ADME, organism-based; conditions: human, in vivo; in short: as §2
[8] = AUC (0 to 24 hrs) in patient (3 patients) with renal insufficiency at 250 mg, po administered as single dose by gas chromatography; assay type: ADME, organism-based; design: time < 24 hr, dose 250 mg, route oral; conditions: human, in vivo
[9] = Drug excretion in urine of patient (3 patients) with renal insufficiency at 250 mg, po administered as single dose by gas chromatography; assay type: ADME, organism-based; conditions: human, in vivo; in short: as §2
[10] = system: Homo sapiens; experiment: AUClast in patient (6 patients) with renal insufficiency assessed as hydroxy flutamide at 250 mg, po administered as single dose 4 hrs prior to hemodialysis treatment measured at starting time of dialysis and post dialysis treatment by gas chromatography; assay type: ADME, organism-based; design: dose 250 mg, time 0 - last, route oral; conditions: in vivo
[11] = Drug excretion in urine of patient (7 patients) with renal insufficiency at 250 mg, po administered as single dose by gas chromatography; assay type: ADME, organism-based; conditions: human, in vivo; in short: as §2
[12] = system: Homo sapiens; experiment: Cmax in patient (4 patients) with renal insufficiency assessed as hydroxy flutamide at 250 mg, po administered as single dose by gas chromatography; assay type: ADME, organism-based; design: dose 250 mg, route oral; conditions: in vivo
[13] = Renal clearance in patient (7 patients) with renal insufficiency at 250 mg, po administered as single dose by gas chromatography; assay type: ADME, organism-based, Kidney; conditions: human, in vivo; in short: as §2
[14] = system: Homo sapiens; experiment: AUC (0 to 96 hrs) in patient (4 patients) with renal insufficiency at 250 mg, po assessed as hydroxy flutamide administered as single dose by gas chromatography; assay type: ADME, organism-based; design: dose 250 mg, time < 96 hr, route oral; conditions: in vivo
[15] = system: Homo sapiens; experiment: AUC (0 to 24 hrs) in patient (6 patients) with renal insufficiency assessed as hydroxy flutamide at 250 mg, po administered as single dose 4 hrs prior to hemodialysis treatment measured at starting time of dialysis and post dialysis treatment by gas chromatography; assay type: ADME, organism-based; design: time < 24 hr, dose 250 mg, route oral; conditions: in vivo
[16] = Cmax in patient (6 patients) with renal insufficiency at 250 mg, po administered as single dose 4 hrs prior to hemodialysis treatment measured at starting time of dialysis and post dialysis treatment by gas chromatography; assay type: ADME, organism-based; design: dose 250 mg, route oral; conditions: human, in vivo
[17] = system: Homo sapiens; experiment: AUC (0 to infinity) in patient (3 patients) with renal insufficiency at 250 mg, po assessed as hydroxy flutamide administered as single dose by gas chromatography; assay type: ADME, organism-based; design: dose 250 mg, time infinity, route oral; conditions: in vivo
[18] = Drug excretion in dialysate of patient with renal insufficiency at 250 mg, po administered first dose followed by 14 days wash out period and administered second dose 4 hrs prior to hemodialysis measured during hemodialysis treatment by gas chromatography; assay type: ADME, organism-based; conditions: human, in vivo; in short: as §1
[19] = system: Homo sapiens; experiment: AUC (0 to 24 hrs) in patient (7 patients) with renal insufficiency assessed as hydroxy flutamide at 250 mg, po administered as single dose by gas chromatography; assay type: ADME, organism-based; design: dose 250 mg, time < 24 hr, route oral; conditions: in vivo
[20] = system: Homo sapiens; experiment: AUC (0 to 24 hrs) in patient (4 patients) with renal insufficiency assessed as hydroxy flutamide at 250 mg, po administered as single dose by gas chromatography; assay type: ADME, organism-based; design: dose 250 mg, time < 24 hr, route oral; conditions: in vivo
[21] = Renal clearance in patient (6 patients) with renal insufficiency at 250 mg, po administered as single dose by gas chromatography; assay type: ADME, organism-based, Kidney; conditions: human, in vivo; in short: as §2
[22] = Cmax in patient (4 patients) with renal insufficiency at 250 mg, po administered as single dose by gas chromatography; assay type: ADME, organism-based; design: dose 250 mg, route oral; conditions: human, in vivo
[23] = system: Homo sapiens; experiment: Final time point in terminal phase in patient (7 patients) with renal insufficiency at 250 mg, po administered as single dose by gas chromatography; assay type: ADME, organism-based; conditions: in vivo; in short: as §2
[24] = Tmax in patient (4 patients) with renal insufficiency at 250 mg, po administered as single dose by gas chromatography; assay type: ADME, organism-based; conditions: human, in vivo; in short: as §2
[25] = system: Homo sapiens; experiment: Renal clearance in patient (6 patients) with renal insufficiency assessed as hydroxy flutamide at 250 mg, po administered as single dose by gas chromatography; assay type: ADME, organism-based, Kidney; conditions: in vivo; in short: as §2
[26] = Cmax in patient (7 patients) with renal insufficiency at 250 mg, po administered as single dose by gas chromatography; assay type: ADME, organism-based; design: dose 250 mg, route oral; conditions: human, in vivo
[27] = system: Homo sapiens; experiment: Final time point in terminal phase in patient (6 patients) with renal insufficiency at 250 mg, po administered as single dose by gas chromatography; assay type: ADME, organism-based; conditions: in vivo; in short: as §2
[28] = Drug recovery in dialysate of patient (6 patients) with renal insufficiency at 250 mg, po administered as single dose 4 hrs prior to hemodialysis treatment measured during dialysis treatment by gas chromatography; assay type: ADME, organism-based; conditions: human, in vivo; in short: as §1
[29] = Renal clearance in patient (4 patients) with renal insufficiency at 250 mg, po administered as single dose by gas chromatography; assay type: ADME, organism-based, Kidney; conditions: human, in vivo; in short: as §2
[30] = system: Homo sapiens; experiment: AUC (0 to 96 hrs) in patient (6 patients) with renal insufficiency assessed as hydroxy flutamide at 250 mg, po administered as single dose 4 hrs prior to hemodialysis treatment measured at starting time of dialysis and post dialysis treatment by gas chromatography; assay type: ADME, organism-based; design: time < 96 hr, dose 250 mg, route oral; conditions: in vivo
[31] = system: Homo sapiens; experiment: Final time point in terminal phase in patient (6 patients) with renal insufficiency assessed as hydroxy flutamide at 250 mg, po administered as single dose by gas chromatography; assay type: ADME, organism-based; conditions: in vivo; in short: as §2
[32] = system: Homo sapiens; experiment: Toxicity in patient with renal insufficiency assessed as level of lactic dehydrogenase at 250 mg, po administered as single dose (reference value: 85 to 220 IU/l); assay type: organism-based; conditions: in vivo
In short: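 Male subjects were grouped by creatinine clearance: normal renal function, graded impairment, or chronic haemodialysis. Each received a single oral dose as two 125 mg capsules while fasted. Serum lactic dehydrogenase was measured pre-dose and at follow-up and read against the 85–220 IU l−1 normal range.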

[33] = system: Homo sapiens; experiment: AUClast in patient (6 patients) with renal insufficiency at 250 mg, po assessed as hydroxy flutamide administered as single dose by gas chromatography; assay type: ADME, organism-based; design: dose 250 mg, time 0 - last, route oral; conditions: in vivo

## CC(C)C(=O)Nc1ccc([N+](=O)[O-])c(C(F)(F)F)c1 [FLUTAMIDE]
[1]
  AUC: 6166 ng·h/mL
[2]
  AUC: 5132 ng·h/mL
[3]
  CL: 21.4 mL/min
[4]
  beta t1/2: 8 h
[5]
  AUC(0-t): 75.8 ng·h/mL
[6]
  Tmax: 3 h
[7]
  Tmax: 2 h
[8]
  AUC(0-t) at 24 h: 98 ng·h/mL
[9]
  Drug excretion: 14 µg
[10]
  AUClast: 5862 ng·h/mL
[11]
  Drug excretion: 39 µg
[12]
  Cmax: 874 ng/mL
[13]
  CL renal: 22.8 mL/min
[14]
  AUC: 6499 ng·h/mL
[15]
  AUC: 5434 ng·h/mL
[16]
  Cmax: 81 ng/mL
[17]
  AUC: 6907 ng·h/mL
[18]
  Drug excretion: 1158 µg
[19]
  AUC: 4663 ng·h/mL
[20]
  AUC: 5821 ng·h/mL
[21]
  CL renal: 7.1 mL/min
[22]
  Cmax: 44 ng/mL
[23]
  Time: 3.6 h
[24]
  Tmax: 1 h
[25]
  CL: 0.36 mL/min
[26]
  Cmax: 20.9 ng/mL
[27]
  Time: 4.4 h
[28]
  Drug recovery: 0 mg
[29]
  CL renal: 4 mL/min
[30]
  AUC: 5963 ng·h/mL
[31]
  Time: 46 h
[32]
  Activity: 144 IU/L
[33]
  AUClast: 5476 ng·h/mL
